The results in this text go back to ChEMBL document CHEMBL1275429, “Pharmacodynamic characterization of ceftobiprole in experimental pneumonia caused by phenotypically diverse Staphylococcus aureus strains” (Antimicrob Agents Chemother, 2008).

Common to all, as to type: functional
For experiment [1], the system named is Staphylococcus aureus. Nature of the experiment: Antimicrobial activity against methicillin-susceptible Staphylococcus aureus ATCC 25923 by broth microdilution method. In short, it runs like this:
(§1)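 Broth microdilution run in triplicate following CLSI guidelines. Isolates were stored at –80°C in double-strength skim milk and subcultured twice on Trypticase soy agar with 5% sheep blood before testing.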
(In broth dilution the organism is exposed to a series of concentrations in liquid medium.)

Experiment [2] has as its system Staphylococcus aureus. Put plainly: Antimicrobial activity against hospital acquired methicillin-resistant Staphylococcus aureus 56 by broth microdilution method. The method in brief: as §1
In experiment [3] the test system is Staphylococcus aureus. Put plainly: Antimicrobial activity against community acquired methicillin-resistant Staphylococcus aureus 144 by broth microdilution method. In short, it runs like this: as §1
The subject of experiment [4] is Staphylococcus aureus. Put plainly: Antimicrobial activity against hospital acquired methicillin-resistant Staphylococcus aureus 149 by broth microdilution method. In short, it runs like this:
as §1

The test system of experiment [5] is Staphylococcus aureus. Put plainly: Antimicrobial activity against hospital acquired methicillin-resistant Staphylococcus aureus 152 by broth microdilution method. The method in brief:
as §1

The test system of experiment [6] is Staphylococcus aureus. Nature of the experiment: Antimicrobial activity against methicillin-susceptible Staphylococcus aureus ATCC 29213 by broth microdilution method. The method in brief: as §1
Experiment [7] concerns Staphylococcus aureus. Put plainly: Antimicrobial activity against community acquired methicillin-resistant Staphylococcus aureus 146 by broth microdilution method. In short, it runs like this: as §1
Experiment [8] concerns Staphylococcus aureus. Put plainly: Antimicrobial activity against community acquired methicillin-resistant Staphylococcus aureus 147 by broth microdilution method. In short, it runs like this:
as §1

In brackets after ≈: the same amount, converted by molar mass. Some results are limits rather than exact numbers.

As for `CCC[C@@H]1C[C@@H](C(=O)N[C@@H]([C@H]2O[C@H](SC)[C@H](O)[C@@H](O)[C@H]2O)[C@H](C)Cl)N(C)C1` [CLINDAMYCIN], the minimal inhibitory concentration (MIC) in the experiment with Staphylococcus aureus [1] is 0.125 µg/mL (≈ 0.294 µM); in the experiment with Staphylococcus aureus [2] it was 0.25 µg/mL (≈ 0.588 µM); in the experiment with Staphylococcus aureus [3], > 16 µg/mL; against Staphylococcus aureus [4], 0.125 µg/mL (≈ 0.294 µM); against Staphylococcus aureus [5] it was 0.125 µg/mL (≈ 0.294 µM); in the experiment with Staphylococcus aureus [6], 0.125 µg/mL (≈ 0.294 µM). In addition, the values for the MIC against Staphylococcus aureus [7] and in the experiment on Staphylococcus aureus [8] were 0.25 µg/mL (≈ 0.588 µM) and 0.125 µg/mL (≈ 0.294 µM), respectively.
For the compound `C[C@H]1c2cccc(O)c2C(=O)C2=C(O)[C@]3(O)C(=O)C(C(N)=O)=C(O)[C@@H](N(C)C)[C@@H]3[C@@H](O)[C@@H]21.O` [DOXYCYCLINE], the MIC came out at 0.25 µg/mL against Staphylococcus aureus [1]; 8 µg/mL in the experiment with Staphylococcus aureus [2]; 0.5 µg/mL in the experiment with Staphylococcus aureus [3]; 0.5 µg/mL in the experiment with Staphylococcus aureus [4]; 0.5 µg/mL in the experiment on Staphylococcus aureus [5]; 0.5 µg/mL against Staphylococcus aureus [6]. Also, the MIC in the experiment on Staphylococcus aureus [7] and against Staphylococcus aureus [8] was 2 µg/mL throughout.
Regarding `CC[C@H]1OC(=O)[C@H](C)[C@@H](O[C@H]2C[C@@](C)(OC)[C@@H](O)[C@H](C)O2)[C@H](C)[C@@H](O[C@@H]2O[C@H](C)C[C@H](N(C)C)[C@H]2O)[C@](C)(O)C[C@@H](C)C(=O)[C@H](C)[C@@H](O)[C@]1(C)O` [ERYTHROMYCIN], the MIC against Staphylococcus aureus [1] is 0.5 µg/mL (≈ 0.681 µM); in the experiment with Staphylococcus aureus [2] it was 32 µg/mL (≈ 43.6 µM); with Staphylococcus aureus [3], > 32 µg/mL; with Staphylococcus aureus [4] it was > 32 µg/mL; in the experiment with Staphylococcus aureus [5] it was 1 µg/mL (≈ 1.36 µM); in the experiment on Staphylococcus aureus [6] it was 1 µg/mL (≈ 1.36 µM). For the same compound, the minimum inhibitory concentration (MIC) with Staphylococcus aureus [7] and in the experiment with Staphylococcus aureus [8] was > 32 µg/mL each time.
Regarding `C[C@H]1COc2c(N3CCN(C)CC3)c(F)cc3c(=O)c(C(=O)O)cn1c23.C[C@H]1COc2c(N3CCN(C)CC3)c(F)cc3c(=O)c(C(=O)O)cn1c23.O` [LEVOFLOXACIN], the MIC in the experiment with Staphylococcus aureus [1] was 0.25 µg/mL; against Staphylococcus aureus [2] it was 0.25 µg/mL; in the experiment on Staphylococcus aureus [3], 0.5 µg/mL; against Staphylococcus aureus [4], 8 µg/mL; with Staphylococcus aureus [5], 0.25 µg/mL; against Staphylococcus aureus [6] it was 0.25 µg/mL. For the same compound, the minimum inhibitory concentration (MIC) in the experiment with Staphylococcus aureus [7] and in the experiment on Staphylococcus aureus [8] was 8 µg/mL throughout.
As for `CC(=O)NC[C@H]1CN(c2ccc(N3CCOCC3)c(F)c2)C(=O)O1` [LINEZOLID], the MIC in the experiment on Staphylococcus aureus [2] was found to be 8 µg/mL (≈ 23.7 µM).

For orientation: MIC means the lowest concentration found to suppress growth. Higher therefore signals a less susceptible organism.
